Measurements published in ChEMBL document CHEMBL1144684, “Evaluation of a series of naphthamides as potent, orally active vascular endothelial growth factor receptor-2 tyrosine kinase inhibitors” (J Med Chem, 2008).
Calls of active or inactive are those of the source. The rule behind the calls is not given here.

Experiments:
[1] = system: HUVEC; test: Selectivity of IC50 for VEGF-induced proliferation over IC50 for bFGF-induced proliferation of HUVEC; type: functional, Homo sapiens
In short: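 HUVECs were seeded at 3000 cells/well in DMEM/10% FBS with pen/strep and cultured for 22 h. They were preincubated 2 h with serially diluted compound, then stimulated with 50 ng/mL VEGF or 20 ng/mL bFGF for 72 h at 37 °C, 5% CO2. Cells were washed, frozen at -70 °C and stained with CyQuant. IC50s came from a four-parameter logistic fit, averaged over ≥2 experiments; the VEGF IC50 was compared against the bFGF IC50.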

[2] = Intrinsic clearance in rat liver microsomes at 1 uM; type: ADME, Microsome; conditions: read-out: Stability
In short: (§1)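 Human or rat liver microsomes (0.25 mg protein/mL) with 1 mM NADPH, 2 mM MgCl2 in 50 mM potassium phosphate pH 7.4 at 37 °C; compound 1 µM final. Sampled 0–40 min into acetonitrile, LC-MS/MS; ln % remaining vs time slope gives T1/2; CLint = (0.693/T1/2)/0.25 mg/mL.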

[3] = Intrinsic clearance in human liver microsomes at 1 uM; type: ADME, Microsome; conditions: read-out: Stability; in short: as §1
[4] = Clearance in Sprague-Dawley rat at 1 mg/kg, iv; type: ADME, organism-based; design: dose 1 mg/kg, route intravenous; conditions: in vivo
In short: (§2)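 Male Sprague–Dawley rats dosed iv via femoral vein as DMSO solution (1 or 0.5 mg/kg) or po by gavage as OraPlus suspension (pH 2.0–2.2 with methanesulfonic acid; 10 or 2 mg/kg). Serial jugular blood over 12–24 h; plasma acetonitrile precipitation, LC-MS/MS (MRM) with internal standard; noncompartmental parameters.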

[5] = system: Liver microsomes; test: Metabolic stability assessed as covalent binding in absence of NADPH in rat liver microsomes at 10 uM after 1 hr; type: ADME, Microsome
In short: (§3)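 14C-labelled compound at 10 µM with human or rat liver microsomes (1 mg/mL) in 0.1 M potassium phosphate pH 7.4, with or without 1 mM NADPH and 1 mM glutathione, 60 min; quenched with ice-cold acetonitrile. Pellet washed with 80% methanol and ethanol/ether, solubilized, protein by BCA, radioactivity by scintillation counting.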

[6] = system: Liver microsomes; test: Metabolic stability assessed as covalent binding in presence of NADPH and GSH in rat liver microsomes at 10 uM after 1 hr; type: ADME, Microsome; in short: as §3
[7] = Volume of distribution at steady state in Sprague-Dawley rat at 1 mg/kg, iv; type: ADME, organism-based; design: dose 1 mg/kg, route intravenous; conditions: in vivo, read-out: Vdss
In short: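 Male Sprague–Dawley rats given 1 mg/kg iv via femoral vein as DMSO solution or 10 mg/kg by oral gavage as OraPlus suspension, pH adjusted to 2.0–2.2 with methanesulfonic acid. Serial jugular blood over 12–24 h; plasma protein-precipitated with acetonitrile, quantified by LC-MS/MS (MRM) with internal standard; noncompartmental parameters.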

[8] = Half life in Sprague-Dawley rat at 1 mg/kg, iv; type: ADME, organism-based; design: dose 1 mg/kg, route intravenous; conditions: in vivo; in short: as §2
[9] = AUC (0 to infinity) in Sprague-Dawley rat at 2 mg/kg, po; type: ADME, organism-based; design: time infinity, dose 2 mg/kg, route oral; conditions: plasma; in short: as §2
[10] = Cmax in Sprague-Dawley rat at 2 mg/kg, po; type: ADME, organism-based; design: dose 2 mg/kg, route oral; conditions: in vivo; in short: as §2
[11] = Tmax in Sprague-Dawley rat at 2 mg/kg, po; type: ADME, organism-based; design: dose 2 mg/kg, route oral; conditions: in vivo
In short: (§4)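 Male Sprague–Dawley rats dosed iv at 0.5 mg/kg as DMSO solution or po at 2 mg/kg as suspension in 100% OraPlus. Serial jugular blood, plasma LC-MS/MS quantitation, noncompartmental analysis.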

[12] = Oral bioavailability in Sprague-Dawley rat at 2 mg/kg; type: ADME, organism-based; conditions: in vivo; in short: as §4
[13] = Aqueous solubility in 0.01 N Hcl; type: physicochemical
[14] = target: Vascular endothelial growth factor receptor 1 (Homo sapiens, UniProt P17948); test: Inhibition of human VEGFR1
[15] = target: Vascular endothelial growth factor receptor 3 (Homo sapiens) (UniProt P35916); test: Inhibition of human VEGFR3
[16] = target: Platelet-derived growth factor receptor alpha (Homo sapiens) (UniProt P16234); test: Inhibition of PDGFRalpha
[17] = target: Mast/stem cell growth factor receptor Kit (Homo sapiens) (UniProt P10721); test: Inhibition of c-Kit
[18] = target: Macrophage colony-stimulating factor 1 receptor (Homo sapiens) (UniProt P07333); test: Inhibition of c-fms
[19] = target: Tyrosine-protein kinase Lyn (Homo sapiens, UniProt P07948); test: Inhibition of Lyn
[20] = system: Mus musculus; test: Inhibition of VEGF-induced vascular permeability in HEK293 cells expressing mouse recombinant VEGF implanted in CD1 nu/nu mouse assessed as Matrigel plug at 3 mg/kg, po after 6 hrs; type: functional, organism-based; design: dose 3 mg/kg
In short: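 HEK293 cells expressing murine VEGF (or vector) suspended in Matrigel, injected sc ventrally into CD-1 nu/nu mice. At 24 h, single oral gavage dose as OraPlus suspension; 6 h later Evans blue quantified in 1 cm2 skin over plug; plasma level taken at 6 h; n = 5/group.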

[21] = system: Rattus norvegicus; test: Inhibition of VEGF-induced angiogenesis in VEGF-soaked disk implanted in Sprague-Dawley rat cornea assessed as number of blood vessels intersecting the midpoint between disk and limbus after 7 days; type: functional; conditions: 168 h
[22] = AUC in VEGF-soaked disk implanted in Sprague-Dawley rat; type: ADME, organism-based; conditions: plasma
[23] = Cmax in VEGF-soaked disk implanted in Sprague-Dawley rat; type: ADME, organism-based; conditions: in vivo
[24] = system: Liver microsomes; test: Metabolic stability assessed as covalent binding in presence of NADPH in human liver microsomes at 10 uM after 1 hr; type: ADME, Microsome; in short: as §3
[25] = system: Liver microsomes; test: Metabolic stability assessed as covalent binding in absence of NADPH in human liver microsomes at 10 uM after 1 hr; type: ADME, Microsome; in short: as §3
[26] = system: Liver microsomes; test: Metabolic stability assessed as covalent binding in presence of NADPH and GSH in human liver microsomes at 10 uM after 1 hr; type: ADME, Microsome; in short: as §3
[27] = system: Liver microsomes; test: Metabolic stability assessed as covalent binding in presence of NADPH in rat liver microsomes at 10 uM after 1 hr; type: ADME, Microsome; in short: as §3
[28] = target: Angiopoietin-1 receptor (Homo sapiens, UniProt Q02763); test: Inhibition of Tie2
[29] = target: Hepatocyte growth factor receptor (Homo sapiens, UniProt P08581); test: Inhibition of c-Met
[30] = target: Tyrosine-protein kinase Lck (Homo sapiens, UniProt P06239); test: Inhibition of Lck
[31] = target: T1, Aurora kinase A (Homo sapiens, UniProt O14965); test: Inhibition of Aurora A
T1 sequence (O14965 whole entry): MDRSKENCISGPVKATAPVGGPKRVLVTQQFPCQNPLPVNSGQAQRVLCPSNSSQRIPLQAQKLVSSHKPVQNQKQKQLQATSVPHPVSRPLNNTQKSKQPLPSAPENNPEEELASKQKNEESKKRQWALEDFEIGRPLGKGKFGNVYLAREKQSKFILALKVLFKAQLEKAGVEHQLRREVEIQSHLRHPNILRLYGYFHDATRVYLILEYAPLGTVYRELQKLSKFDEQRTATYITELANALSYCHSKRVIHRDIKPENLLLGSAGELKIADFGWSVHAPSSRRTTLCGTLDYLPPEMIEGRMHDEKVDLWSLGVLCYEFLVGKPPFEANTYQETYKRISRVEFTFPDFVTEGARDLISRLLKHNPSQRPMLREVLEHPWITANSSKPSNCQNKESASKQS

[32] = target: Aurora kinase B (Homo sapiens, UniProt Q96GD4); test: Inhibition of Aurora B
[33] = system: HUVEC; test: Inhibition of VEGF-induced proliferation of HUVEC; type: functional, cell-based; conditions: Homo sapiens
[34] = system: HUVEC; test: Inhibition of bFGF-induced proliferation of HUVEC; type: functional, cell-based; conditions: Homo sapiens
In short: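 HUVEC seeded at 3000/well in DMEM with 10% FBS, 22 h; 2 h preincubation with serial compound dilutions, then 50 ng/mL VEGF or 20 ng/mL bFGF for 72 h at 37 °C. Freeze–thaw, CyQuant DNA dye read-out; IC50 by four-parameter logistic fit, averaged over ≥2 experiments.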

[35] = target: Vascular endothelial growth factor receptor 2 (Homo sapiens, UniProt P35968)
Vascular endothelial growth factor receptor 2, sequence (P35968 whole entry): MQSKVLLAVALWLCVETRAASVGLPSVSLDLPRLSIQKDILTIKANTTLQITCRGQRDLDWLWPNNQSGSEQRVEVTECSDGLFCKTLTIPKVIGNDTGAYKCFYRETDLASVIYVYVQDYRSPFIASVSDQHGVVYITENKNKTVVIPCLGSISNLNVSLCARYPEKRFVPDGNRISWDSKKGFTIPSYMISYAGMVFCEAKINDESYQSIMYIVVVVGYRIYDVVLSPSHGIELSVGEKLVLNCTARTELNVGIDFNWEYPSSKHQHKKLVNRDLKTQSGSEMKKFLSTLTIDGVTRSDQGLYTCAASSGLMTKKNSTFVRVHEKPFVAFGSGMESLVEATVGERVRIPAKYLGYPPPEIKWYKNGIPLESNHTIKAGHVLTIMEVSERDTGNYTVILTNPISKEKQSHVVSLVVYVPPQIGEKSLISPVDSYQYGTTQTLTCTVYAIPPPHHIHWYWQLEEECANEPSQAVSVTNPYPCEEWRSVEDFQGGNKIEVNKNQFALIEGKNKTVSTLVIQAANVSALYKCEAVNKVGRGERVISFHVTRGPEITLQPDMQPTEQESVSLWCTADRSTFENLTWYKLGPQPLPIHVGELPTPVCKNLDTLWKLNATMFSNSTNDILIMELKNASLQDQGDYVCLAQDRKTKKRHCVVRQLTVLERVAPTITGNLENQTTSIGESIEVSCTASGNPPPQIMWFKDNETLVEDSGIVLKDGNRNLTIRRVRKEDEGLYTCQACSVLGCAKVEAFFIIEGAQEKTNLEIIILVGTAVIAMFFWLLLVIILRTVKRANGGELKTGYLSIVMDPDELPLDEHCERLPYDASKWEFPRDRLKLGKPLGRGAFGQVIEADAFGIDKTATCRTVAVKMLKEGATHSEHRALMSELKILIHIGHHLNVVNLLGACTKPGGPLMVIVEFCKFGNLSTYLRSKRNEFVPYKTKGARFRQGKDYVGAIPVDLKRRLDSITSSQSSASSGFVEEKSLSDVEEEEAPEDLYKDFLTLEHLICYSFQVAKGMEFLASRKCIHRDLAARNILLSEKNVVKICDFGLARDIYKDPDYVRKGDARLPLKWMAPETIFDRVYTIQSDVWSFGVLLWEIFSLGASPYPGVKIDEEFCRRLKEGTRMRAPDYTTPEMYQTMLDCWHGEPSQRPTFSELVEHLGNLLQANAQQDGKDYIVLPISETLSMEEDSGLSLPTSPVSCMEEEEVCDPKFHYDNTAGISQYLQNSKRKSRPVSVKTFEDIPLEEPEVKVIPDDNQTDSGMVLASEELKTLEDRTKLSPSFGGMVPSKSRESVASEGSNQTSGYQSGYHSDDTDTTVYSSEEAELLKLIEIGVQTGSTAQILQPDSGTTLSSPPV

Angiopoietin-1 receptor, sequence (Q02763 whole entry): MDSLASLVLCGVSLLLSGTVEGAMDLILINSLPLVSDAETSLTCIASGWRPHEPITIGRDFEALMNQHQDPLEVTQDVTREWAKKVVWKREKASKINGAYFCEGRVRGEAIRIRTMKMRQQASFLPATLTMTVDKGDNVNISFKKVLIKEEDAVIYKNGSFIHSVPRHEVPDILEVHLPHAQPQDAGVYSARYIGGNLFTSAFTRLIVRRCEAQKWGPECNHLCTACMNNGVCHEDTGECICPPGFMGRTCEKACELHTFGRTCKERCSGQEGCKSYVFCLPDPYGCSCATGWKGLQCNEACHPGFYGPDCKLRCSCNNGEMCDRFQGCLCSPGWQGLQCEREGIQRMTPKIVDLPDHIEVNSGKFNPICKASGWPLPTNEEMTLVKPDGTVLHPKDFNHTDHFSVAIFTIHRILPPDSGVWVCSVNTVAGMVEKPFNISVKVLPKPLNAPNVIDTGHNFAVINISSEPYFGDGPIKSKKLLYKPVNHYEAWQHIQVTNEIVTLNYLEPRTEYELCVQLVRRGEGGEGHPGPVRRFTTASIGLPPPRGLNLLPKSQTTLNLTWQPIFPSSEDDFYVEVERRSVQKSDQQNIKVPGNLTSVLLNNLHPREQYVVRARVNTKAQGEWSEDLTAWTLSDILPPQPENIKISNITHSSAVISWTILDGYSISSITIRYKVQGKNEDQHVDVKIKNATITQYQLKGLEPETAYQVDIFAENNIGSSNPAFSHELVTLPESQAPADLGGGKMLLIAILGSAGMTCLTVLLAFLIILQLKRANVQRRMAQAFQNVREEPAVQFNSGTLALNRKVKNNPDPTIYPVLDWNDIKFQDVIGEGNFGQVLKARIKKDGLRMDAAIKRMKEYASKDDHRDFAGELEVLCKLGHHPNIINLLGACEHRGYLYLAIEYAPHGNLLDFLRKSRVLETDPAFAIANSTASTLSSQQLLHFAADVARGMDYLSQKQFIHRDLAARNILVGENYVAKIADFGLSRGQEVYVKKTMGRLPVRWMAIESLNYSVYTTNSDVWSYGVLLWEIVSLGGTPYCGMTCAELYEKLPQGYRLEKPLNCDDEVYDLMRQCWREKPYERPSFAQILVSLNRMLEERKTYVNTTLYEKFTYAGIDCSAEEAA
Aurora kinase B, sequence (Q96GD4 whole entry): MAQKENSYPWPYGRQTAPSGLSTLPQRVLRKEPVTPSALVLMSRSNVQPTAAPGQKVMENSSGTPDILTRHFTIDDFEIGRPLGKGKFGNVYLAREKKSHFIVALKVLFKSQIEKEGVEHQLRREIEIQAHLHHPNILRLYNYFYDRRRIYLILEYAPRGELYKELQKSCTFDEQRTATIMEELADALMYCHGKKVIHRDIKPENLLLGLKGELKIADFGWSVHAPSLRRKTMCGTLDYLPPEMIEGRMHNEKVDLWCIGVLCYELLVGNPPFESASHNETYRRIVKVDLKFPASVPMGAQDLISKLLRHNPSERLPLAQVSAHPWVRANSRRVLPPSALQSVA
Hepatocyte growth factor receptor, sequence (P08581 whole entry): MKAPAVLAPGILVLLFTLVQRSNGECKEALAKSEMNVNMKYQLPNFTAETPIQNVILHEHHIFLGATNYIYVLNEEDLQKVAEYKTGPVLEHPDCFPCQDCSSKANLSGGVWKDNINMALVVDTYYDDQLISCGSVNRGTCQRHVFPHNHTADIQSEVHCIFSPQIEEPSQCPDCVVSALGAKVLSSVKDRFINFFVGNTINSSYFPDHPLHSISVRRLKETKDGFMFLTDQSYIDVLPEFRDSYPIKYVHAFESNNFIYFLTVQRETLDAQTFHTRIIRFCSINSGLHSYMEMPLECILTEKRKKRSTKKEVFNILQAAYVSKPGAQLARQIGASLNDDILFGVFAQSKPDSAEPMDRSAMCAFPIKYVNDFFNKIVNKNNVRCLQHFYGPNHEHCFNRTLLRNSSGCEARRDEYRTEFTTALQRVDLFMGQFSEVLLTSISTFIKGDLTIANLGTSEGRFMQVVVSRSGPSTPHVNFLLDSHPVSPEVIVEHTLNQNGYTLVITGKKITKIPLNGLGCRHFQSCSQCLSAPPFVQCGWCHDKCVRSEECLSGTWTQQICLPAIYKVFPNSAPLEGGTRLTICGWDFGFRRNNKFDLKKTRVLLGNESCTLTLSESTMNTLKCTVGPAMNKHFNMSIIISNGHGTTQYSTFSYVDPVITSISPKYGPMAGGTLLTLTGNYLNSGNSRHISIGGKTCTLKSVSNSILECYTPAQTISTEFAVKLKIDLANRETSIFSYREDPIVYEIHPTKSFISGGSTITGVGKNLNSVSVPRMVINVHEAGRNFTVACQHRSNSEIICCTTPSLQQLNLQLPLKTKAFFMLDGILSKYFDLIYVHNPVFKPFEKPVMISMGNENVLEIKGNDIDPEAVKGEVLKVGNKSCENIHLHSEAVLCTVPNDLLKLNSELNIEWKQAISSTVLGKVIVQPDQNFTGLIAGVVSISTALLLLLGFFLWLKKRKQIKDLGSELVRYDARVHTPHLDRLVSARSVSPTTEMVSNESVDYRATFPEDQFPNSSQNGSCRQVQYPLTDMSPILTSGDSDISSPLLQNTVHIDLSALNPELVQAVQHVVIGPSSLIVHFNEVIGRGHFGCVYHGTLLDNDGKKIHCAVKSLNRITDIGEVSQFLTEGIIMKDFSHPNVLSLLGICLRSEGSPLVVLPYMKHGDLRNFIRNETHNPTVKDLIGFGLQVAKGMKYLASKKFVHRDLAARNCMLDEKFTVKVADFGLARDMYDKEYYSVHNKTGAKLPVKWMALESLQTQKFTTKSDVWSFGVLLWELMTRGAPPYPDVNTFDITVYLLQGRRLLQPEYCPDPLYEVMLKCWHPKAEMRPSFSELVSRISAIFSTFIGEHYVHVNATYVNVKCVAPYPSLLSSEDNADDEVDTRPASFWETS
Tyrosine-protein kinase Lck, sequence (P06239 whole entry): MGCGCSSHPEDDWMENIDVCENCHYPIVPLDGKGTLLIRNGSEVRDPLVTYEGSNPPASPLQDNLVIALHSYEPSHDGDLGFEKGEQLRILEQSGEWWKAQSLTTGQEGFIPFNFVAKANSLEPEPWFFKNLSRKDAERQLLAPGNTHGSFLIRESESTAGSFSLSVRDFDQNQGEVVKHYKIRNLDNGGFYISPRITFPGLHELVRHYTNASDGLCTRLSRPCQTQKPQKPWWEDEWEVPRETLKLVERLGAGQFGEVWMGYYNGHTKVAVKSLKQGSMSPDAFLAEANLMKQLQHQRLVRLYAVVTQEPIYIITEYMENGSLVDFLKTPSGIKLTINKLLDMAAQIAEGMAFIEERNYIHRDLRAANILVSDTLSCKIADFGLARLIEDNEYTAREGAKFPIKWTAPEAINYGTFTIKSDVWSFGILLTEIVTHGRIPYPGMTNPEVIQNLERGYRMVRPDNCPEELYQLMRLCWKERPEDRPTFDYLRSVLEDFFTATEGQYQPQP

COCCNC(=O)c1cccc2cc(Oc3ccnc4cc(OC)c(OC)cc34)ccc12
Selectivity ratio [1]: >100 | microsomal CLint at 1 µM [2]: 48 µL/min/mg | microsomal CLint at 1 µM [3]: 32 µL/min/mg | clearance [4]: 8.87 mL/min/kg | Stability [5]: 125 pmol/mg/h | Stability [6]: 1.6 pmol/mg/h | Vd [7]: 1.13 L/kg | half-life [8]: 1.6 h | AUC(0-inf) [9]: 3770 ng·h/mL | Cmax [10]: 543 ng/mL | Tmax [11]: 2 h | bioavailability [12]: 99% | solubility [13]: > 200 µg/mL | IC50 [14]: 73 nM | Activity [15]: Active | Activity [16]: Active | Activity [17]: Active | Activity [18]: Active | IC50 [19]: 275 nM | Cp [20]: 0.2 µM | ED50 [21]: 0.04 mg/kg | AUC [22]: 0.52 µM·h | Cmax [23]: 40 nM | Stability [24]: 321 pmol/mg/h | Stability [25]: 125 pmol/mg/h | Stability [26]: 1.6 pmol/mg/h | Stability [27]: 353 pmol/mg/h | IC50 [28]: 25000 nM | IC50 [29]: 20000 nM | IC50 [30]: 1200 nM | IC50 [31]: 7200 nM | IC50 [32]: 130 nM | IC50 [33]: 0.64 nM | IC50 [34]: 1140 nM | IC50 [35]: 12 nM
